Key:
[1] = melting temperature; fluorescence melt of hairpins on a sequencing array, two-state fit, raised by 9.35 °C to match UV melts; details: sodium 0.088 M
In short: (§1)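 Bootstrapped two-state fits yielded melting temperature and folding enthalpy for library hairpins. Cy3 fluorescence, with annealed Cy3 and quencher oligos, was imaged on a sequenced MiSeq flow cell in 50 mM Na-HEPES pH 8.0, 25 mM NaCl in 2.5 °C steps up to 60 °C, and normalised to pre-quench Cy3 and to control constructs. Four replicates were combined by inverse variance, and fitted temperatures were raised by 9.35 °C to match UV melts.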

[2] = folding enthalpy; higher = less favourable; fluorescence melt of hairpins on a sequencing array, two-state fit; details: sodium 0.088 M
In short: as §1

Row | Sequence | Tm [1] [°C] | folding enthalpy [2] [kcal/mol]
1 | GCATCGTCGAAAGACTGC (((..(((....)))))) | 36.8 | -15.8
2 | GACCAGCGAAAGCTAGTC (((.(((....))).))) | 44.8 | -23.1
3 | GGCTAACGAAAGTTGCC (((.(((....)))))) | 54 | -30
4 | GCGATTCTTCGC ((((....)))) | 53.5 | -26.1
5 | GGTAGGACGAAAGTCACC (((..(((....)))))) | 35.8 | -15.5
6 | GTACATGGAAACATGTAC (((((((....))))))) | 55.7 | -51.6
7 | GATCCTGTTGAGGATC ((((((....)))))) | 53.2 | -33.9
8 | CTGGAGAAATCCAG (((((....))))) | 43.6 | -27.1
9 | GGTGTCGAAAGACTACC ((((((....))).))) | 47.8 | -17.7
10 | GTCTTCCGAAAGGAGAC (((.(((....)))))) | 47.6 | -23.4
11 | GTACTCGGAAACGAGTAC (((((((....))))))) | 63 | -37.7
12 | GATCCAAGTTGGATC ((((((...)))))) | 49.1 | -35.7
13 | GCAGGGCGAAAGCTTTGC (((..((....))..))) | 50.7 | -19.8
14 | GTCTTGCCGAAAGGCGAC (((..(((....)))))) | 38.3 | -10.7
15 | GAGCCCGAAAGGGCCTC ((((((....))).))) | 58.9 | -8.72
16 | GCGAGGCGAAAGCCAAGC ((..(((....)))..)) | 69.2 | -20.5
17 | GATCCACAGATGGATC ((((((....)))))) | 49 | -38.6
18 | GATCAACCATTGATC ((((((...)))))) | 38.8 | -29
19 | GCCCACGAAAGTGTGGGC ((((((....)))..))) | 68 | -31.5
20 | GATCTTTCATAAGATC ((((((....)))))) | 44.8 | -31.4
21 | ACAGAGAAATCTGT (((((....))))) | 32.7 | -13.6
22 | GCGTAGCGAAAGCTTAGC ((..(((....)))..)) | 51.5 | -14.6
23 | GAAGCCGAAAGGCGTTC ((((((....))).))) | 46.7 | -8.99

Row | Sequence | Tm [1] [°C] | folding enthalpy [2] [kcal/mol]
24 | GTTGGTGGAAACGCCAAC (((((.(....).))))) | 54.4 | -40
25 | GATGACGCGAAAGCGATC (((..(((....)))))) | 35 | -8.64
26 | GGCTTTCCGAAAGGAGCC (((..(((....)))))) | 45.2 | -24.5
27 | GTATGGCGAAAGCCCTAC (((.(((....))).))) | 37.8 | -18.4
28 | CGAACCCGGAAACGGTCG (((..(((....)))))) | 36.7 | -13
29 | GGCACTGGAAACGGTGTC (.(((.(....).))).) | 41.7 | -28.1
30 | GCGCCGGGAAACCGGTGC ((.((((....)))).)) | 69 | -31.5
31 | GTCCCAGAAATGGGAC ((((((....)))))) | 64.3 | -33.7
32 | GTTATCGAAAGATAAAC ((((((....))).))) | 32.9 | -20.9
33 | GGGATTGGAAACGATTCC ((.((.(....).)).)) | 36.9 | -21
34 | GTCTCGGAAACGAGAC ((((((....)))))) | 64.8 | -44.5
35 | GCCTTGGGAAACTGAGGC ((((..(....)..)))) | 45.1 | -29.9
36 | GTTGGTCCGAAAGGAAAC (((..(((....)))))) | 36.9 | -23.4
37 | GAGCGCGAAAGCGGCTC ((((((....))).))) | 67.8 | -20.6
38 | GCAAGGGCGAAAGCCTGC (((..(((....)))))) | 50.9 | -14
39 | GATCGATAACTCGATC ((((((....)))))) | 49.3 | -36.3
40 | GCGAATCTTCGC ((((....)))) | 52.8 | -28
41 | GGTAGAGGAAACTCTGCC ((.((((....)))).)) | 49.2 | -34.2
42 | GAGTTGGGAAACTGACTC ((((..(....)..)))) | 34.4 | -26.7
43 | GGCCTGCGAAAGCACGCC (((.(((....))).))) | 53.4 | -37.6
44 | GTAATACGAAAGTAATAC (((.(((....))).))) | 34 | -20.2
45 | GCAGTTCGAAAGAAATGC (((.(((....))).))) | 54.2 | -36.8
46 | GATTGCGGAAACGCAGTC ((.((((....)))).)) | 49.6 | -25.2

Row | Sequence | Tm [1] [°C] | folding enthalpy [2] [kcal/mol]
47 | GCTCTAGGAAACCAGAGC (((((.(....).))))) | 44 | -31.4
48 | GTAAGTGGAAACGTTTAC ((((..(....)..)))) | 27.5 | -10.7
49 | GATCTAACTGTAGATC ((((((....)))))) | 39.1 | -24.2
50 | GATCTAGGGATAGATC ((((((....)))))) | 42.3 | -30.8
51 | GAGGTTGGAAACAATCTC (((.(((....))).))) | 44.1 | -35.5
52 | GCACTGCGAAAGCCATGC (((..((....))..))) | 38.1 | -14.7
53 | GATCCCTGAGGGGATC ((((((....)))))) | 63 | -39.4
54 | GAGCTACGAAAGTAACTC (((.(((....))).))) | 42.3 | -25.5
55 | GGTCATGGAAACGTGATC (.(((.(....).))).) | 35.5 | -20
56 | GCGAGCGGAAACACCCGC (((.(.(....).).))) | 36.4 | -13.8
57 | GATCTTGACGAAGATC ((((((....)))))) | 46.1 | -26.5
58 | GGCAACGAAAGTTGAGCC ((((((....)))..))) | 45.4 | -15.3
59 | GGTCGTGCGAAAGCAACC (((..(((....)))))) | 27.6 | -8.03
60 | GCTCCCCGAAAGGGTAGC (((.(((....))).))) | 54 | -21.7
61 | GATCGAGTGTCGATC ((((((...)))))) | 49.8 | -37.6
62 | GATCGTCCCAACGATC ((((((....)))))) | 55.6 | -40.2
63 | GATCAGCACACTGATC ((((((....)))))) | 53.4 | -32.3
64 | GACTGCGAAAGCATAGTC ((((((....)))..))) | 46.9 | -19.4
65 | GATGTAGGAAACTACGTC ((.((((....)))).)) | 44.8 | -23.4
66 | GTGATTCGAAAGAAACAC (((.(((....))).))) | 46.5 | -30
67 | GATCAGTACCTGATC ((((((...)))))) | 48.9 | -44.9
68 | GTGGCGGGAAACCGCCGC (.(((((....))))).) | 66.6 | -14.9
69 | GATCTATCCTTAGATC ((((((....)))))) | 44.4 | -34.1

Row | Sequence | Tm [1] [°C] | folding enthalpy [2] [kcal/mol]
70 | GACATAGGAAACTATGCC (.(((((....))))).) | 34.3 | -18.6
71 | GATCAATCCTTGATC ((((((...)))))) | 44 | -28.7
72 | CGGTAGAAATACCG (((((....))))) | 48.6 | -28.2
73 | GCCGACGGAAACGCCGAC (.((.((....)).)).) | 36.4 | -16.7
74 | GTGGGCGAAAGCCTTCAC ((((((....)))..))) | 33.1 | -12.7
75 | GGGCTATCGAAAGATCCC (((..(((....)))))) | 31.9 | -22
76 | GCTTAGCGAAAGCGATGC ((.(.((....)).).)) | 59.5 | -18.6
77 | GCTTCGCGAAAGCGCTGC ((..(((....)))..)) | 41.4 | -22.9
78 | GTAGGCGAAAGCCCGTAC ((((((....)))..))) | 31.1 | -8.97
79 | GGCCACGAAAGTGGAGCC ((((((....)))..))) | 53.9 | -15.5
80 | GGTAGCCCGAAAGGGACC (((..(((....)))))) | 33.6 | -12.6
81 | GTACCCGAAAGGGTGTAC ((((((....)))..))) | 40.3 | -10.1
82 | GCTTCCGAAAGGACTAGC ((((((....)))..))) | 35.7 | -16.2
83 | GACTACGCGAAAGCGGTC (((..(((....)))))) | 38 | -15.1
84 | GTTGGAACGAAAGTTAAC (((..(((....)))))) | 29.6 | -14.5
85 | GTTGATCGAAAGATGAAC (((.(((....))).))) | 37.1 | -24.1
86 | GATCCTTGATAGGATC ((((((....)))))) | 50.5 | -35.4
87 | GAGTGTGAAAACACTC ((((((....)))))) | 60.9 | -35
88 | GCGTATGGAAACATACGC (((((((....))))))) | 68.2 | -37.7
89 | GCGAACGAAAGTTATCGC ((((((....)))..))) | 44.1 | -23.1
90 | GCTAGGGGAAACCCCAGC (((.(((....))).))) | 49.1 | -29.8
91 | GACGAGGAAACTCGTC ((((((....)))))) | 61.2 | -41.1
92 | GTGTCCCCGAAAGGGCAC (((..(((....)))))) | 49.6 | -21.4

Reference: the array DNA melting data of Ke et al. (doi:10.1101/2024.01.08.574731)
